Assay results as given in ChEMBL document CHEMBL4765302, “Design, synthesis and biological evaluation of novel histone deacetylase1/2 (HDAC1/2) and cyclin-dependent Kinase2 (CDK2) dual inhibitors against malignant cancer” (Eur J Med Chem, 2020).
pIC50: −log10 of the molar value. The source made the active and inactive calls. The rule behind the calls is not given here.

Legend:
HeLa [1] = experiment: Induction of apoptosis in human HeLa cells assessed as apoptosis rate at 2 uM incubated for 48 hrs by annexin V-FITC and PI staining based flow cytometry relative to control; assay type: functional
HeLa [2] = experiment: Induction of apoptosis in human HeLa cells assessed as viable cells at 0.5 uM incubated for 48 hrs by annexin V-FITC and PI staining based flow cytometry (reference value: 98.5 %); assay type: functional; settings: read-out: Activity
NCI-H460 [3] = experiment: Induction of apoptosis in human NCI-H460 cells assessed as late apoptotic cells at 0.5 uM incubated for 48 hrs by annexin V-FITC and PI staining based flow cytometry (reference value: 6.11 %); assay type: functional
HepG2 [4] = experiment: Cytotoxicity against human HepG2 cells assessed as effect on cell morphology at 0.5 to 8 micromol incubated for 48 hrs by microscopic analysis; assay type: functional, cell-based; settings: dose 0.5-8 µmol
Procedure, shortened: (§1)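 Five cancer cell lines treated with compound or DMSO (0.1 %) for 48 h. Morphology inspected by light microscopy at 10× objective.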

Histone deacetylase 2 = Histone deacetylase 2 (Homo sapiens, UniProt Q92769); experiment: Potency index, ratio of IC50 of CS055 to IC50 of compound for inhibition of recombinant human HDAC2 using FLUOR-DE-LYS-Green as substrate incubated for 10 mins followed by substrate addition and measured after 30 mins by fluorescence based assay
Sequence of Histone deacetylase 2 (Q92769 whole entry): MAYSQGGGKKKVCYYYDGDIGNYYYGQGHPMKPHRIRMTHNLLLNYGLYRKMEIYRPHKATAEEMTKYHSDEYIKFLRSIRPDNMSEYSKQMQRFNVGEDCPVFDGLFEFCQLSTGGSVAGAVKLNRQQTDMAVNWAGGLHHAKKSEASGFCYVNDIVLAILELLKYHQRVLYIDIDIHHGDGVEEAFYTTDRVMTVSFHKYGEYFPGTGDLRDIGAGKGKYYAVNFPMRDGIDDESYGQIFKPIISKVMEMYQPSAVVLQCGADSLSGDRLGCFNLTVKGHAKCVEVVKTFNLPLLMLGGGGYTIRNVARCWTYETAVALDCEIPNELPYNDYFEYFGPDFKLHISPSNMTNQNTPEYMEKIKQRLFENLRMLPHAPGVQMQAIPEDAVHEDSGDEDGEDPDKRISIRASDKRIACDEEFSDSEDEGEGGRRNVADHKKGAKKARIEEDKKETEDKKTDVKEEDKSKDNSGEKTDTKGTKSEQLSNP

HeLa [5] = experiment: Induction of apoptosis in human HeLa cells assessed as early apoptotic cells at 1 uM incubated for 48 hrs by annexin V-FITC and PI staining based flow cytometry (reference value: 0.528 %); assay type: functional
HeLa [6] = experiment: Induction of apoptosis in human HeLa cells assessed as viable cells at 2 uM incubated for 48 hrs by annexin V-FITC and PI staining based flow cytometry (reference value: 98.5 %); assay type: functional; settings: read-out: Activity
NCI-H460 [7] = experiment: Cytotoxicity against human NCI-H460 cells assessed as effect on cell morphology at 0.5 to 8 micromol incubated for 48 hrs by microscopic analysis; assay type: functional, cell-based; settings: dose 0.5-8 µmol; procedure, shortened: as §1
HCT-116 [8] = experiment: Induction of apoptosis in human HCT-116 cells assessed as late apoptotic cells at 0.5 uM incubated for 48 hrs by annexin V-FITC and PI staining based flow cytometry (reference value: 1.88 %); assay type: functional
A-375 [9] = experiment: Induction of cell cycle arrest in human A-375 cells assessed as G2/M phase at 0.5 uM incubated for 24 hrs by PI staining based flow cytometry (reference value: 13.7 %); assay type: functional
Procedure, shortened: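 Treatment at 2, 1 and 0.5 μM for 24 h, alongside CS055 and roscovitine, against a DMSO (0.1 %) blank. Cells then stained with propidium iodide and analyzed by flow cytometry.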

HCT-116 [10] = experiment: Antiproliferative activity against human HCT-116 cells assessed as reduction in cell growth incubated for 72 hrs by CCK-8 assay; assay type: functional, cell-based; settings: HCT-116, 72 h
Procedure, shortened: (§2)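 IC50 by CCK-8 assay across five solid-tumour lines (HCT116, HepG2, H460, HeLa, A375). Run only for compounds chosen after the single-concentration screen, with CS055 and roscovitine as references.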

HCT-116 [11] = experiment: Induction of apoptosis in human HCT-116 cells assessed as early apoptotic cells at 0.5 uM incubated for 48 hrs by annexin V-FITC and PI staining based flow cytometry (reference value: 4.14 %); assay type: functional
NCI-H460 [12] = experiment: Induction of apoptosis in human H460 cells assessed as apoptosis rate at 2 uM incubated for 48 hrs by annexin V-FITC and PI staining based flow cytometry relative to control; assay type: functional
A-375 [13] = experiment: Induction of apoptosis in human A-375 cells assessed as necrotic cells incubated for 48 hrs by annexin V-FITC and PI staining based flow cytometry; assay type: functional, cell-based; settings: dose 0.5-2 µM
NCI-H460 [14] = experiment: Induction of apoptosis in human NCI-H460 cells assessed as necrotic cells at 2 uM incubated for 48 hrs by annexin V-FITC and PI staining based flow cytometry (reference value: 0.632 %); assay type: functional
[15] = Half life in ICR mouse at 20 mg/kg, ip measured upto 24 hrs by LC-MS/MS analysis; settings: in vivo
[16] = Intraperitoneal bioavailability in ICR mouse at 20 mg/kg measured upto 24 hrs by LC-MS/MS analysis; settings: in vivo, ip
HCT-116 [17] = experiment: Antiproliferative activity against human HCT-116 cells assessed as reduction in cell growth at 2 uM incubated for 72 hrs by CCK-8 assay relative to control; assay type: functional
NCI-H460 [18] = experiment: Induction of apoptosis in human NCI-H460 cells assessed as necrotic cells at 0.5 uM incubated for 48 hrs by annexin V-FITC and PI staining based flow cytometry (reference value: 0.632 %); assay type: functional
HCT-116 [19] = experiment: Induction of apoptosis in human HCT-116 cells assessed as viable cells at 0.5 uM incubated for 48 hrs by annexin V-FITC and PI staining based flow cytometry (reference value: 93.9 %); assay type: functional; settings: read-out: Activity
NCI-H460 [20] = experiment: Induction of apoptosis in human NCI-H460 cells assessed as early apoptotic cells at 0.5 uM incubated for 48 hrs by annexin V-FITC and PI staining based flow cytometry (reference value: 2.88 %); assay type: functional
HeLa [21] = experiment: Induction of apoptosis in human HeLa cells assessed as early apoptotic cells at 2 uM incubated for 48 hrs by annexin V-FITC and PI staining based flow cytometry (reference value: 0.528 %); assay type: functional
[22] = AUC (0 to t) in ICR mouse at 20 mg/kg, ip measured upto 24 hrs by LC-MS/MS analysis; settings: in vivo
[23] = Half life in ICR mouse at 4 mg/kg, iv measured upto 24 hrs by LC-MS/MS analysis; assay type: ADME, organism-based; settings: in vivo
Procedure, shortened: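 Male ICR mice (N=9). Single dose, either 4 mg/kg intravenous or 20 mg/kg intraperitoneal. Parameters derived: T1/2, Tmax, Cmax, AUC0-t, MRT0-t and CL, with F for the intraperitoneal arm.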

NCI-H460 [24] = experiment: Antiproliferative activity against human H460 cells assessed as reduction in cell growth at 8 uM incubated for 72 hrs by CCK-8 assay relative to control; assay type: functional
HeLa [25] = experiment: Cytotoxicity against human HeLa cells assessed as effect on cell morphology at 0.5 to 8 micromol incubated for 48 hrs by microscopic analysis; assay type: functional, cell-based; settings: dose 0.5-8 µmol; procedure, shortened: as §1
NCI-H460 [26] = experiment: Induction of apoptosis in human NCI-H460 cells assessed as viable cells at 1 uM incubated for 48 hrs by annexin V-FITC and PI staining based flow cytometry (reference value: 90.4 %); assay type: functional; settings: read-out: Activity
HeLa [27] = experiment: Induction of apoptosis in human HeLa cells assessed as necrotic cells incubated for 48 hrs by annexin V-FITC and PI staining based flow cytometry; assay type: functional, cell-based; settings: dose 0.5-2 µM
[28] = Cmax in ICR mouse at 20 mg/kg, ip measured upto 24 hrs by LC-MS/MS analysis; settings: in vivo
HepG2 [29] = experiment: Antiproliferative activity against human HepG2 cells assessed as reduction in cell growth incubated for 72 hrs by CCK-8 assay; assay type: functional, cell-based; settings: HepG2, 72 h; procedure, shortened: as §2
HCT-116 [30] = experiment: Induction of apoptosis in human HCT-116 cells assessed as early apoptotic cells at 1 uM incubated for 48 hrs by annexin V-FITC and PI staining based flow cytometry (reference value: 4.14 %); assay type: functional
HCT-116 [31] = experiment: Induction of apoptosis in human HCT-116 cells assessed as necrotic cells incubated for 48 hrs by annexin V-FITC and PI staining based flow cytometry; assay type: functional, cell-based; settings: dose 0.5-2 µM

## Cc1ccc(Nc2nc(Cl)nc3c2ncn3Cc2ccc(C(=O)Nc3ccccc3N)cc2)cc1
HeLa [1]
  Activity: 22.36%
HeLa [2]
  viability at 0.5 µM: 89.9%
NCI-H460 [3]
  Activity: 4.31%
HepG2 [4]
  Activity: Active
Histone deacetylase 2
  Ratio IC50: 2
HeLa [5]
  Activity: 5.85%
HeLa [6]
  viability at 2 µM: 77.4%
NCI-H460 [7]
  Activity: Active
HCT-116 [8]
  Activity: 16.6%
A-375 [9]
  Activity: 57.03%
HCT-116 [10]
  pIC50: 6.24
HCT-116 [11]
  Activity: 60.7%
NCI-H460 [12]
  Activity: 59.1%
A-375 [13]
  Activity: Dose-dependent effect
NCI-H460 [14]
  Activity: 9.03%
[15]
  half-life: 2.84 h
[16]
  bioavailability: 50.8%
HCT-116 [17]
  inhibition at 2 µM: 76.3%
NCI-H460 [18]
  Activity: 0.254%
HCT-116 [19]
  viability at 0.5 µM: 21.3%
NCI-H460 [20]
  Activity: 6.74%
HeLa [21]
  Activity: 8.26%
[22]
  AUC(0-t) at 24 h: 7240 ng·h/mL
[23]
  half-life: 1.48 h
NCI-H460 [24]
  inhibition at 8 µM: 82.5%
HeLa [25]
  Activity: Active
NCI-H460 [26]
  viability at 1 µM: 63.1%
HeLa [27]
  Activity: Dose-dependent effect
[28]
  Cmax: 1360 ng/mL
HepG2 [29]
  pIC50: 6.07
HCT-116 [30]
  Activity: 72.1%
HCT-116 [31]
  Activity: Dose-dependent effect
